# pIC50: −log10 of the molar value. The source made the active and inactive calls. No cut-off for these calls is given here.
# Key:
# [1] = Inhibition of hedgehog signaling pathway in mouse Light2 cells in Shh conditioned medium by Gli-luciferase reporter gene assay; format: cell-based
# Summary of the method: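 Light II cells (NIH-3T3 stably transfected with Gli-responsive firefly luciferase and Renilla expression vector) stimulated with ShhN conditioned medium. This medium was collected from ShhN-transfected HEK293 cells kept in 0.1% FBS. Firefly luciferase normalized to Renilla. IC50 given as mean ± SD (nM) from three separate experiments.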
# Mus musculus [2] = organism: Mus musculus; assay: Inhibition of hedgehog signaling pathway in mouse Light2 cells in Shh conditioned medium at 1 uM by Gli-luciferase reporter gene assay relative to control; format: cell-based
# Homo sapiens [3] = organism: Homo sapiens; assay: Inhibition of TNFalpha-induced NFkappaB activation in HEK293 cells at 20 uM after 24 hrs by dual luciferase reporter gene assay; format: cell-based; conditions: 1 uM, in the assay text read “1 uM” for “20 uM”
# Summary of the method: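 HEK293 cells carrying NF-κB firefly reporter plus Renilla, stimulated with TNF-α and treated for 24 h. Cells lysed for dual luciferase assay, firefly signal normalized to Renilla. Data given as mean ± SD.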
# Mus musculus [4] = organism: Mus musculus; assay: Inhibition of hedgehog signaling pathway in mouse NIH/3T3 cells harboring sufu shRNA assessed as downregulation of Gli1 mRNA expression at 1 uM by RT-qPCR analysis; format: cell-based
# Summary of the method: (§1)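 Sufu expression in NIH-3T3 cells was reduced by lentivirus carrying Sufu shRNA. Knockdown was checked by immunoblot of Sufu, with GAPDH as loading control, in lysates made in Tris pH 7.4/NaCl/NP-40 buffer with protease and phosphatase inhibitors. Gli1 and ptch1 mRNA were then measured in the knockdown cells by RT-qPCR.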
# Mus musculus [5] = organism: Mus musculus; assay: Inhibition of hedgehog signaling pathway in mouse NIH/3T3 cells harboring sufu shRNA assessed as downregulation of ptch1 mRNA expression at 1 uM by RT-qPCR analysis; format: cell-based; summary of the method: as §1
# Homo sapiens [6] = organism: Homo sapiens; assay: Inhibition of PGE2-stimulated TCF/LEF activity in human LS174T cells at 20 uM measured after 6 hrs by dual luciferase reporter gene assay; format: cell-based
# Summary of the method: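 LS174T cells carrying TCF/LEF reporter, stimulated with PGE2 and treated for 6 h. Dual luciferase read-out, firefly normalized to Renilla. Data given as mean ± SD.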
# Mus musculus [7] = organism: Mus musculus; assay: Inhibition of hedgehog signaling pathway in mouse NIH/3T3 cells assessed as downregulation of Shh-induced Gli1 mRNA expression levels at 100 nM after 36 hrs by RT-qPCR analysis; format: cell-based
# Summary of the method: (§2)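 NIH-3T3 or C3H10T1/2 cells treated as indicated for 36 h, then collected for RT-qPCR of Gli1 and ptch1 mRNA. Data given as mean ± SD.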
# Mus musculus [8] = organism: Mus musculus; assay: Inhibition of hedgehog signaling pathway in mouse C3H10T1/2 cells assessed as downregulation of Shh-induced Gli1 mRNA expression levels at 100 nM after 36 hrs by RT-qPCR analysis; format: cell-based; summary of the method: as §2
# Mus musculus [9] = organism: Mus musculus; assay: Inhibition of hedgehog signaling pathway in mouse NIH/3T3 cells assessed as downregulation of Shh-induced ptch1 mRNA expression levels at 100 nM after 36 hrs by RT-qPCR analysis; format: cell-based; summary of the method: as §2
# Mus musculus [10] = organism: Mus musculus; assay: Inhibition of hedgehog signaling pathway in mouse C3H10T1/2 cells assessed as downregulation of Shh-induced ptch1 mRNA expression levels at 100 nM after 36 hrs by RT-qPCR analysis; format: cell-based; summary of the method: as §2
# Mus musculus [11] = organism: Mus musculus; assay: Inhibition of hedgehog signaling pathway in mouse NIH/3T3 cells harboring sufu shRNA assessed as downregulation of Gli1 mRNA expression at 100 nM by RT-qPCR analysis; format: cell-based
# Mus musculus [12] = organism: Mus musculus; assay: Inhibition of hedgehog signaling pathway in mouse NIH/3T3 cells harboring sufu shRNA assessed as downregulation of ptch1 mRNA expression at 100 nM by RT-qPCR analysis; format: cell-based
# Mus musculus [13] = organism: Mus musculus; assay: Inhibition of hedgehog signaling pathway in mouse Shh Light2 cells harboring Gli1 plasmid assessed as reduction in Gli1-mediated transcriptional activity at 100 nM by luciferase reporter gene assay; format: cell-based
# Mus musculus [14] = organism: Mus musculus; assay: Inhibition of hedgehog signaling pathway in mouse Shh Light2 cells harboring Gli2 plasmid assessed as reduction in Gli2-mediated transcriptional activity at 100 nM by luciferase reporter gene assay; format: cell-based
# Medulloblastoma cell = assay: Antiproliferative activity against mouse Ptch+/- p53-/- medulloblastoma cells assessed as reduction in cell proliferation up to 30 uM after 72 hrs by MTS assay; format: functional, cell-based
# Summary of the method: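 Tumor cells obtained from ptch+/−;p53−/− medulloblastoma allografts by mechanical mincing and collagenase digestion. Cultured in Neurobasal A with B-27, EGF 20 ng/mL, bFGF 20 ng/mL, nonessential amino acids and N-acetylcysteine 60 μg/mL. Exposed to compounds for 72 h, then proliferation read by MTS assay. Data given as mean ± SD.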
SMILES,pIC50 ([1]; Mus musculus),inhibition (Mus musculus [2]) [%],also measured
O=C(Nc1cccc2c1OCC1CN(S(=O)(=O)c3ccc(Cl)s3)CCN1C2=O)C1CC1 (stereo unspecified),6.32,80,–
O=C(Nc1cccc2c1OCC1CN(S(=O)(=O)c3ccc(Cl)cc3)CCN1C2=O)C1CC1 (stereo unspecified),< 6.00,35,–
Cn1ccc(S(=O)(=O)N2CCN3C(=O)c4cccc(NC(=O)C5CC5)c4OCC3C2)n1 (stereo unspecified),< 6.00,58,–
COc1ccc(CN2C[C@H]3CN(S(=O)(=O)c4ccc(Cl)cc4)CC[C@H]3Oc3c(NC(=O)C4CC4)cccc3C2=O)cc1,6.70,92,–
C[C@H](CO)N1CC2CCN(S(=O)(=O)c3ccc(Cl)cc3)CC2Oc2c(NC(=O)C3CC3)cccc2C1=O (stereo partly specified) [listing 1 of 2 here],< 6.00,–,–
COc1ccc(CN2C[C@@H]3CN(S(=O)(=O)c4ccc(Cl)cc4)CC[C@@H]3Oc3c(NC(=O)C4CC4)cccc3C2=O)cc1 [listing 1 of 2 here],–,–,pIC50 [1]: 7.92
COc1ccc(CN2C[C@@H]3CN(S(=O)(=O)c4ccc(Cl)cc4)CC[C@@H]3Oc3c(NC(=O)C4CC4)cccc3C2=O)cc1 [listing 2 of 2 here],–,117,–
C[C@H](CO)N1CC2CCN(S(=O)(=O)c3ccc(Cl)cc3)CC2Oc2c(NC(=O)C3CC3)cccc2C1=O (stereo partly specified) [listing 2 of 2 here],–,34,–
Cc1ccc(S(=O)(=O)/C=C/C#N)cc1,–,–,inhibition (Homo sapiens [3]): Active
Cc1sc2c(c1C)C(c1ccc(Cl)cc1)=N[C@@H](CC(=O)OC(C)(C)C)c1nnc(C)n1-2,–,–,inhibition (Mus musculus [4]): Active; inhibition (Mus musculus [5]): Active
O=S(=O)(NCCNC/C=C/c1ccc(Br)cc1)c1cccc2cnccc12,–,–,inhibition (Homo sapiens [6]): Active
COc1ccc(CN2C[C@@H]3CN(S(=O)(=O)c4ccn(C)n4)CC[C@@H]3Oc3c(NC(=O)C4CC4)cccc3C2=O)cc1 (racemic),6.84,87,–
O=C(Nc1cccc2c1O[C@H]1CN(S(=O)(=O)c3ccc(Cl)cc3)CC[C@H]1CN(CCO)C2=O)C1CC1 (racemic),< 6.00,25,–
COc1ccc(CN2C[C@@H]3CCN(S(C)(=O)=O)C[C@@H]3Oc3c(NC(=O)C4CC4)cccc3C2=O)cc1 (racemic),< 6.00,45,–
COc1ccc(CN2C[C@@H]3CCN(S(=O)(=O)c4ccc(NC(C)=O)cc4)C[C@@H]3Oc3c(NC(=O)C4CC4)cccc3C2=O)cc1 (racemic),7.38,105,–
O=C(Nc1cccc2c1O[C@H]1CN(S(=O)(=O)c3ccc(Cl)cc3)CC[C@H]1CN(Cc1cccnc1)C2=O)C1CC1 (racemic),< 6.00,28,–
COc1ccc(CN2CC3CN(S(=O)(=O)c4ccc(Cl)cc4Cl)CCC3Oc3c(NC(=O)C4CC4)cccc3C2=O)cc1 (racemic),7.48,107,–
COc1ccc(CN2C[C@@H]3CCN(S(=O)(=O)C4CCCCC4)C[C@@H]3Oc3c(NC(=O)C4CC4)cccc3C2=O)cc1 (racemic),< 6.00,42,–
O=C(Nc1cccc2c1O[C@H]1CN(S(=O)(=O)c3ccc(Cl)cc3)CC[C@H]1CN(CCO)C2=O)C1CCCCC1 (racemic),< 6.00,32,–
COc1ccc(CN2C[C@@H]3CCN(S(=O)(=O)c4ccc(Cl)cc4)C[C@@H]3Oc3c(NC(=O)C4CC4)cccc3C2=O)cc1 (racemic),6.52,97,–

SMILES,pIC50 ([1]; Mus musculus),inhibition (Mus musculus [2]) [%],also measured
CN1CCC(N2C[C@@H]3CCN(S(=O)(=O)c4ccc(Cl)cc4)C[C@@H]3Oc3c(NC(=O)C4CC4)cccc3C2=O)CC1 (racemic),6.46,61,–
COc1ccc(CN2C[C@@H]3CCN(S(=O)(=O)c4ccc(Cl)s4)C[C@@H]3Oc3c(NC(=O)C4CC4)cccc3C2=O)cc1 (racemic),6.78,113,–
COc1ccc(CN2C[C@@H]3CCN(S(=O)(=O)c4ccc(Cl)cc4)C[C@@H]3Oc3ccc(NC(=O)C4CC4)cc3CC2=O)cc1 (racemic),6.30,60,–
COc1ccc(CN2C[C@@H]3CCN(C(=O)Nc4ccc(C(F)(F)F)cc4)C[C@@H]3Oc3c(NC(=O)C4CC4)cccc3C2=O)cc1 (racemic),6.53,100,–
COc1ccc(CN2C[C@@H]3CN(S(=O)(=O)c4ccc(Cl)cc4)CC[C@@H]3Oc3ccc(NC(=O)C4CC4)cc3CC2=O)cc1 (racemic),< 6.00,36,–
COc1ccc(CN2C[C@@H]3CCN(S(=O)(=O)N4CCN(C)CC4)C[C@@H]3Oc3c(NC(=O)C4CC4)cccc3C2=O)cc1 (racemic),< 6.00,45,–
COc1ccc(CN2C[C@@H]3CN(S(=O)(=O)c4ccc(Cl)s4)CC[C@@H]3Oc3c(NC(=O)C4CC4)cccc3C2=O)cc1 (racemic),7.34,108,–
COc1ccc(CN2CC3CN(C(=O)Nc4ccc(C(F)(F)F)cc4)CCC3Oc3c(NC(=O)C4CC4)cccc3C2=O)cc1 (racemic),< 6.00,68,–
COc1ccc(CN2CC3CN(S(=O)(=O)c4ccc(NC(C)=O)cc4)CCC3Oc3c(NC(=O)C4CC4)cccc3C2=O)cc1 (racemic),6.11,82,–
COc1ccc(CN2C[C@@H]3CCN(S(=O)(=O)c4ccn(C)n4)C[C@@H]3Oc3ccc(NC(=O)C4CC4)cc3CC2=O)cc1 (racemic),< 6.00,16,–
COc1ccc(CN2C[C@@H]3CCN(S(=O)(=O)c4ccc(OC)c(OC)c4)C[C@@H]3Oc3c(NC(=O)C4CC4)cccc3C2=O)cc1 (racemic),< 6.00,54,–
COc1ccc(CN2C[C@@H]3CCN(C(=O)c4ccc(Cl)cc4)C[C@@H]3Oc3c(NC(=O)C4CC4)cccc3C2=O)cc1 (racemic),< 6.00,22,–
COc1ccc(CN2C[C@@H]3CN(S(=O)(=O)c4ccn(C)n4)CC[C@@H]3Oc3ccc(NC(=O)C4CC4)cc3CC2=O)cc1 (racemic),< 6.00,–,–
COc1ccc(CN2C[C@@H]3CCN(S(=O)(=O)c4ccn(C)n4)C[C@@H]3Oc3c(NC(=O)C4CC4)cccc3C2=O)cc1 (racemic),7.03,74,–
COc1ccc(CN2C[C@@H]3CN(S(=O)(=O)c4ccc(Cl)s4)CC[C@@H]3Oc3ccc(NC(=O)C4CC4)cc3CC2=O)cc1 (racemic),5.79,65,–
COc1ccc(CN2C[C@@H]3CCN(S(=O)(=O)c4ccc(Cl)cc4Cl)C[C@@H]3Oc3c(NC(=O)C4CC4)cccc3C2=O)cc1 (racemic),6.12,102,–
COc1ccc(CN2C[C@@H]3CCN(C(=O)Nc4ccc(F)cc4F)C[C@@H]3Oc3c(NC(=O)C4CC4)cccc3C2=O)cc1 (racemic),7.59,100,–
COc1ccc(CN2CC3CN(C(=O)Nc4ccc(F)cc4F)CCC3Oc3c(NC(=O)C4CC4)cccc3C2=O)cc1 (racemic),6.27,87,–
"C[C@H](CO)N1CC2CCN(S(=O)(=O)c3ccc(Cl)cc3)CC2Oc2c(NC(=O)C3CC3)cccc2C1=O (single isomer, unassigned; (+))",–,40,–
CS(=O)(=O)c1ccc(C(=O)Nc2ccc(Cl)c(-c3ccccn3)c2)c(Cl)c1 [VISMODEGIB],7.41,93,inhibition (Mus musculus [7]): Active; inhibition (Mus musculus [8]): Active; inhibition (Mus musculus [9]): Active; inhibition (Mus musculus [10]): Active; inhibition (Mus musculus [11]): inactive; inhibition (Mus musculus [12]): inactive; inhibition (Mus musculus [13]): inactive; inhibition (Mus musculus [14]): inactive; inhibition (Medulloblastoma cell): Active

# From ChEMBL document CHEMBL4017514, “Discovery of Novel Macrocyclic Hedgehog Pathway Inhibitors Acting by Suppressing the Gli-Mediated Transcription” (J Med Chem, 2017)
